Source: ChEMBL document CHEMBL1124399, “Synthesis and structure-activity studies of some disubstituted phenylisoxazoles against human picornavirus” (J Med Chem, 1989)
Values after ≈ are worked out from the molar mass of the structure shown. Values joined by “and” are separate entries in the source; they are usually repeats but may differ in a detail not shown here. Identical values can stand only once. Active and inactive are the calls of the source. The calls are words filed in the database; no cut-off is given here.

Key:
Type in all cases: functional
Enterovirus [1] = experiment: (§1) In vitro anti-rhinovirus activity was measured as maximum testable levels - highest concentration of compound which causes no apparent effect on the cell monolayers
Enterovirus [2] = experiment: In vitro anti-rhinovirus activity was measured as mean MIC for five serotypes, HRV-1A, -2, -22, -41, and -50
How it was run: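 Mean of plaque-reduction-assay MICs across five rhinovirus serotypes (HRV-1A, -2, -22, -41, -50), chosen to represent a range of sensitivity to this compound class.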

Enterovirus [3] = experiment: as §1; remark: listed apart in the source
Enterovirus [4] = experiment: Minimum inhibitory concentration against rhinovirus serotype 15; details: Enterovirus; read-out: MIC
How it was run: (§2)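 Rhinovirus minimum inhibitory concentration (MIC) determined in a plaque reduction assay in cell culture, testing each serotype separately.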

Enterovirus [5] = experiment: Minimum inhibitory concentration against rhinovirus serotype 1A; how it was run: as §2
Enterovirus [6] = experiment: Minimum inhibitory concentration against rhinovirus serotype 21.; how it was run: as §2
Enterovirus [7] = experiment: Minimum inhibitory concentration against rhinovirus serotype 41; how it was run: as §2
Enterovirus [8] = experiment: Minimum inhibitory concentration against rhinovirus serotype 67; how it was run: as §2
Enterovirus [9] = experiment: Concentration required to inhibit 80 percent rhinovirus cell culture
How it was run: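 MIC80 is the concentration that inhibits 80% of the rhinovirus serotypes tested. It is derived from per-serotype MICs measured by plaque reduction assay.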

Enterovirus [10] = experiment: Minimum inhibitory concentration against rhinovirus serotype 30; how it was run: as §2
Enterovirus [11] = experiment: Minimum inhibitory concentration against rhinovirus serotype 50; how it was run: as §2
Enterovirus [12] = experiment: Minimum inhibitory concentration against rhinovirus serotype 86; how it was run: as §2
Enterovirus [13] = experiment: Minimum inhibitory concentration against rhinovirus serotype 89; how it was run: as §2
Enterovirus [14] = experiment: Minimum inhibitory concentration against rhinovirus serotype 25; how it was run: as §2
Enterovirus [15] = experiment: Minimum inhibitory concentration against rhinovirus serotype 6.; how it was run: as §2
Enterovirus [16] = experiment: Minimum inhibitory concentration against rhinovirus serotype 14; how it was run: as §2
Enterovirus [17] = experiment: Minimum inhibitory concentration against rhinovirus serotype 1B.; how it was run: as §2

SMILES	MIC (Enterovirus [1]) [µM]	MIC (Enterovirus [2]) [µM]	MIC (Enterovirus [3]; Enterovirus, read-out: MIC) [µM]	MIC (Enterovirus [4]) [µM]	MIC (Enterovirus [5]) [µM]	MIC (Enterovirus [6]; Enterovirus, read-out: MIC) [µM]	MIC (Enterovirus [7]) [µM]	MIC (Enterovirus [8]; Enterovirus, read-out: MIC) [µM]	MIC80 (Enterovirus [9]) [µM]	MIC (Enterovirus [10]; Enterovirus, read-out: MIC) [µM]	MIC (Enterovirus [11]) [µM]	other results
COc1cc(C2=NCCO2)cc(OC)c1OCCCCCc1cc(C)no1	7.7 (≈ 2.88 µg/mL)	9.9 (≈ 3.71 µg/mL)	33.4 (≈ 12.5 µg/mL)	0.6 (≈ 0.225 µg/mL)	6.2 (≈ 2.32 µg/mL)	13.4 (≈ 5.02 µg/mL)	12.6 (≈ 4.72 µg/mL)	14.7 (≈ 5.5 µg/mL)	13.4 (≈ 5.02 µg/mL)			MIC (Enterovirus [3]): 16.7 µM (≈ 6.25 µg/mL)
Cc1cc(CCCCCOc2c(Cl)cc(C3=NCCO3)cc2Br)on1	0.6 (≈ 0.257 µg/mL)	0.61 (≈ 0.261 µg/mL)		0.4 (≈ 0.171 µg/mL)	0.04 (≈ 0.0171 µg/mL)	0.3 (≈ 0.128 µg/mL)	1.8 (≈ 0.77 µg/mL)		0.5 (≈ 0.214 µg/mL)	0.08 (≈ 0.0342 µg/mL)	0.09 (≈ 0.0385 µg/mL)	MIC (Enterovirus [6]): 0.2 µM (≈ 0.0855 µg/mL); MIC (Enterovirus [12]): 0.02 µM (≈ 0.00855 µg/mL)
Cc1cc(CCCCCOc2c(Cl)cc(C3=NCCO3)cc2[N+](=O)[O-])on1	1.4 (≈ 0.551 µg/mL)	1.35 (≈ 0.532 µg/mL)		0.2 (≈ 0.0788 µg/mL)	0.07 (≈ 0.0276 µg/mL)		3 (≈ 1.18 µg/mL)	0.3 (≈ 0.118 µg/mL)	0.5 (≈ 0.197 µg/mL)	0.05 (≈ 0.0197 µg/mL)	0.2 (≈ 0.0788 µg/mL)	MIC (Enterovirus [12]): 0.4 µM (≈ 0.158 µg/mL); MIC (Enterovirus [13]): 0.02 µM (≈ 0.00788 µg/mL)
Cc1cc(CCCCCOc2c(F)cc(C3=NCCO3)cc2F)on1	2.7 (≈ 0.946 µg/mL)	2.69 (≈ 0.942 µg/mL)		0.5 (≈ 0.175 µg/mL)	0.13 (≈ 0.0455 µg/mL)	0.08 (≈ 0.028 µg/mL)	2.3 (≈ 0.806 µg/mL)	0.12 (≈ 0.042 µg/mL)	1.9 (≈ 0.666 µg/mL)		0.1 (≈ 0.035 µg/mL)	MIC (Enterovirus [14]): 6.6 µM (≈ 2.31 µg/mL); MIC (Enterovirus [10]): 0.5 µM and 0.2 µM; MIC (Enterovirus [15]): 1.1 µM (≈ 0.385 µg/mL); MIC (Enterovirus [8]): 0.1 µM (≈ 0.035 µg/mL)
CCc1cc(C2=NCCO2)cc(C)c1OCCCCCc1cc(C)no1		5.18 (≈ 1.85 µg/mL)	35 (≈ 12.5 µg/mL)									
Cc1cc(CCCCCOc2c(C)cc(C3=NCCO3)cc2Cl)on1	0.7 (≈ 0.254 µg/mL)	0.92 (≈ 0.334 µg/mL)		0.6 (≈ 0.218 µg/mL)	0.04 (≈ 0.0145 µg/mL)	0.2 (≈ 0.0726 µg/mL)	1.9 (≈ 0.689 µg/mL)		0.9 (≈ 0.327 µg/mL)		0.7 (≈ 0.254 µg/mL)	MIC (Enterovirus [16]): 0.6 µM (≈ 0.218 µg/mL); MIC (Enterovirus [17]): 0.6 µM (≈ 0.218 µg/mL); MIC (Enterovirus [17]; Enterovirus, read-out: MIC): 0.4 µM (≈ 0.145 µg/mL); MIC (Enterovirus [15]; Enterovirus, read-out: MIC): 0.06 µM (≈ 0.0218 µg/mL)
Cc1cc(CCCCCOc2ccc(C3=NCCO3)cc2)on1	5.2 (≈ 1.63 µg/mL)	5.16 (≈ 1.62 µg/mL)	9.9 (≈ 3.11 µg/mL)	1.5 (≈ 0.472 µg/mL)	1.1 (≈ 0.346 µg/mL)	1.2 (≈ 0.377 µg/mL)	15 (≈ 4.72 µg/mL)	0.4 (≈ 0.126 µg/mL)	7 (≈ 2.2 µg/mL)	0.3 (≈ 0.0943 µg/mL)		MIC (Enterovirus [3]): 7 µM (≈ 2.2 µg/mL); MIC (Enterovirus [6]): inactive; MIC (Enterovirus [15]): 0.9 µM (≈ 0.283 µg/mL); MIC (Enterovirus [15]; Enterovirus, read-out: MIC): 0.7 µM (≈ 0.22 µg/mL); MIC (Enterovirus [13]): inactive
